Measured values from different studies.
rep papain-like protease: Replicase polyprotein 1ab, papain-like protease (rep, Porcine epidemic diarrhea virus, UniProt P0C6Y4)
SLC6A4: Sodium-dependent serotonin transporter (SLC6A4, Homo sapiens, UniProt P31645)

The IC50 of `O=C(NCc1cc(O)c(O)c(Br)c1)c1ccc(OC(F)(F)F)cc1` is reported as 9.96 µM (rep papain-like protease; enzyme activity; inhibitor; FRET).
`Cc1cc2[nH]cc(C(=O)O)c(=O)n2n1` gave a Kd of > 20000 µM (Peptidyl-prolyl cis-trans isomerase F, mitochondrial (PPIF, Homo sapiens, UniProt P30405); binding; SPR).
The Kd of `O=C(NCc1ccc(Br)cc1)c1c[nH]c(-c2n[nH]c3ncccc23)c1` is reported as 0.0439 µM (E3 ubiquitin-protein ligase NEDD4 (Homo sapiens, UniProt P46934); binding; MST).
`O=C1CCC(N2Cc3cc(-c4cc5ccccc5cn4)ccc3C2=O)C(=O)N1` (stereo not drawn) has a DC50 of 0.043 µM (WEE1/CRBN (Homo sapiens, UniProt P30291+Q96SW2); protein level; degrader).
The IC50 of `O=C(NCc1cc(O)c(O)c(Br)c1)c1ccc(Cl)s1` is reported as 2.73 µM (rep papain-like protease; enzyme activity; inhibitor; FRET).
For `CCOC(=O)[C@@]12C[C@@H]1[C@@H](n1cnc3c(NCCCCCCc4ccccc4)nc(I)nc31)[C@H](O)[C@@H]2O`, the Ki was 4.6 µM (SLC6A4; ligand displacement; radioligand).
The EC50 of `CC(C)C[C@H](NC(=O)[C@@H](N)[C@@H](C)O)C(=O)N[C@@H](CCC(N)=O)C(=O)N1CCC[C@H]1C(=O)N1CCC[C@H]1C(=O)N[C@@H](C)C(=O)N[C@@H](CO)C(=O)N[C@@H](CO)C(=O)N[C@@H](CCCNC(=N)N)C(=O)N[C@@H](CCCNC(=N)N)C(=O)N[C@@H](CCCNC(=N)N)C(=O)N[C@@H](Cc1c[nH]cn1)C(=O)N[C@@H](Cc1ccccc1)C(=O)N[C@@H](Cc1c[nH]cn1)C(=O)N[C@@H](Cc1c[nH]cn1)C(=O)N[C@@H](C)C(=O)N[C@@H](CC(C)C)C(=O)N1CCC[C@H]1C(=O)N1CCC[C@H]1C(=O)N[C@@H](C)C(=O)N[C@@H](CCCNC(=N)N)C(=O)O` is reported as 0.653 µM (C3a anaphylatoxin chemotactic receptor (C3AR1, Homo sapiens, UniProt Q16581); β-arrestin recruitment; agonist).
`OC[C@@H]1O[C@@H](OC[C@H]2O[C@@H](OC/C=C/c3ccccc3)[C@H](O)[C@@H](O)[C@@H]2O)[C@H](O)[C@H]1O` has a Kd of 7.57 µM (POU domain, class 3, transcription factor 3 (Homo sapiens, UniProt P20264); binding; SPR).
`N#CC[C@@]12C[C@@H]1[C@@H](n1cnc3c(NCCCCCCc4ccccc4)nc(I)nc31)[C@H](O)[C@@H]2O` has a Ki of 4.4 µM (SLC6A4; ligand displacement; radioligand).
